# ChEMBL document CHEMBL4342468, “Evolution of a 4-Benzyloxy-benzylamino Chemotype to Provide Efficacious, Potent, and Isoform Selective PPARα Agonists as Leads for Retinal Disorders” (J Med Chem, 2020)
# Key:
# [1] = Half life in Sprague Dawley rat pooled liver microsomes preincubated for 5 mins prior to addition of NADPH-regenerating system and measured up to 60 mins by HPLC-MS/MS analysis; assay type: ADME, Microsome; conditions: 1 h
# [2] = Half life in human pooled liver microsomes preincubated for 5 mins prior to addition of NADPH-regenerating system and measured up to 60 mins by HPLC-MS/MS analysis; assay type: ADME, Microsome; conditions: 1 h
# [3] = target: Voltage-gated inwardly rectifying potassium channel KCNH2 (Homo sapiens, UniProt Q12809); assay: Inhibition of human ERG stably expressed in CHOK1 cells assessed as tail current amplitude at 0.1 to 10 uM incubated for 5 mins measured after deploarization to +20 mV for 2s followed by 1s pulse to -40 mV with holding potential of -80 mV by Qpatch clamp assay; assay type: cell-based
# Chain of Voltage-gated inwardly rectifying potassium channel KCNH2 (Q12809 whole entry): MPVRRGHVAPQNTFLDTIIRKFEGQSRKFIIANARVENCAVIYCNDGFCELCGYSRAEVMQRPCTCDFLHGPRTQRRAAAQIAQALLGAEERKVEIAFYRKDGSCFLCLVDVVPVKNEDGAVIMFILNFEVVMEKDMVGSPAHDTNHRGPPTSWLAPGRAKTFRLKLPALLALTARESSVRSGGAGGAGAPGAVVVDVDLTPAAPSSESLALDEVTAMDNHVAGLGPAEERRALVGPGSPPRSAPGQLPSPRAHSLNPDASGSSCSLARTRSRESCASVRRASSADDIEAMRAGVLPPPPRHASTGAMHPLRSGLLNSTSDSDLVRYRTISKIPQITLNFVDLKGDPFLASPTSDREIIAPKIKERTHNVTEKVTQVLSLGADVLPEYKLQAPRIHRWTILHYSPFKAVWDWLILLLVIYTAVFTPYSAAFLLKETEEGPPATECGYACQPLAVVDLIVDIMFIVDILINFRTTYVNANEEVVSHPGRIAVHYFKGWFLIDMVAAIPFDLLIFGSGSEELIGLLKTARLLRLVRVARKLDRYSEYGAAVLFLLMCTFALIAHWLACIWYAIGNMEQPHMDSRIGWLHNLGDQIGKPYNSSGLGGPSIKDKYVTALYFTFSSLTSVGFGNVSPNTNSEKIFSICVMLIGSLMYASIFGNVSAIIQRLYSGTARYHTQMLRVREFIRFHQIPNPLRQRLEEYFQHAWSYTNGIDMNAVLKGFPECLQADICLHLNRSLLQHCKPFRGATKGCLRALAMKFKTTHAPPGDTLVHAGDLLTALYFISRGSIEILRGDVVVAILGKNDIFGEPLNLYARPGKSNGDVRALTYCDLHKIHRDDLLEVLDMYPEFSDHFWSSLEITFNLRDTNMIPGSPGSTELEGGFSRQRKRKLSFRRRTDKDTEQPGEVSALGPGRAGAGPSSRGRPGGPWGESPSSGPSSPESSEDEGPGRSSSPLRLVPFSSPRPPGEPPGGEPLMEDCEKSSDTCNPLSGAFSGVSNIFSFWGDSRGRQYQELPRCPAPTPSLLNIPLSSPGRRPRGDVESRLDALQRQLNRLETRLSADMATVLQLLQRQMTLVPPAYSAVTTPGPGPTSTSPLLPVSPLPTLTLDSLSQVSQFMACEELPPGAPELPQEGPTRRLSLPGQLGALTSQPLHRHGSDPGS
# In short: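 Whole-cell automated patch clamp at room temperature. CHO-K1 cells were detached with trypsin and held in serum-free medium. Intracellular solution was KCl/EGTA/MgATP/HEPES at pH 7.2; extracellular solution was NaCl/KCl/CaCl2/glucose/HEPES at pH 7.4, applied first for 5 min. Compound given at 0.1, 1 and 10 μM in rising order, 5 min each, on the same cell. Percent inhibition taken from tail current before and after compound. E-4031 reference. Run in duplicate.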
# [4] = tested on: 661W; assay: Cytotoxicity against mouse 661W cells assessed as cell death at 200 uM incubated for overnight by colorimetric enzyme coupled LDH assay; assay type: cell-based
# [5] = tested on: Rattus norvegicus; assay: Protection against STZ-induced diabetic retinopathy Brown Norway rat model assessed as reduction in vascular leakage by measuring retinal vascular permeability at 25 mg/kg, ip administered daily for 4 weeks starting at 2 weeks post STZ challenge measured per mg of total retinal protein by Evan blue dye based assay (reference value: 0.090 +/- 0.015 microg); assay type: functional
# In short: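 Male Brown Norway rats aged 8 weeks (legend: 7–8 weeks) made diabetic with STZ 55 mg/kg i.p.; blood glucose >350 mg/dl at day 3. Starting 2 weeks after STZ, daily i.p. compound or same-volume vehicle for 4 weeks. Under ketamine/xylazine, Evans blue 30 mg/ml at 1 µl/g given i.v. via femoral vein and circulated 2 h. Perfusion with 1% paraformaldehyde in citrate buffer, pH 4.2, at 37°C. Retina extracted in formamide 18 h at 70°C, ultracentrifuged, A620 read. Dye amount from a standard curve, normalized to total protein. Groups compared by Student's t-test, mean ± SD.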
# [6] = Toxicity in STZ-induced diabetic retinopathy Brown Norway rat model assessed as liver weight at 25 mg/kg, ip administered daily for 4 weeks starting at 2 weeks post STZ challenge relative to body weight (reference value: 4.36 +/- 0.37%); assay type: organism-based; conditions: in vivo
# [7] = Toxicity in STZ-induced diabetic retinopathy Brown Norway rat model at 25 mg/kg, ip administered for 1 month starting at 2 weeks post STZ challenge; assay type: organism-based; conditions: in vivo, 336 h
# [8] = target: T1, Peroxisome proliferator-activated receptor gamma (Homo sapiens, UniProt P37231); assay: Agonist activity at human PPARgamma expressed in nonhuman mammalian cells assessed as increase in receptor transcriptional activity incubated for 22 to 24 hrs by luciferase reporter gene assay; assay type: cell-based
# T1 sequence (P37231 whole entry): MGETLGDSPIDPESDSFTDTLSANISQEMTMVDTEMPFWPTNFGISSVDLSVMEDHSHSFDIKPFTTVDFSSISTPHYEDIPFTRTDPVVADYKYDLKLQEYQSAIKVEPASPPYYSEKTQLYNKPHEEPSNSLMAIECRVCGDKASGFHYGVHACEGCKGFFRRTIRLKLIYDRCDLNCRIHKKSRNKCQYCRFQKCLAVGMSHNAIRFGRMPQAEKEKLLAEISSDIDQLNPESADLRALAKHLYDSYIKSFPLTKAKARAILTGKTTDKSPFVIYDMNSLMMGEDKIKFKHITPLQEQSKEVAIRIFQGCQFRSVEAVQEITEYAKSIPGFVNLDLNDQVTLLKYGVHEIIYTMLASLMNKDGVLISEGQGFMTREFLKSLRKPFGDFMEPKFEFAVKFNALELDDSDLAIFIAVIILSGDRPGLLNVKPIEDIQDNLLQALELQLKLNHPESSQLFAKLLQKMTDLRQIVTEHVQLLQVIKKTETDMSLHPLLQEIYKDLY
# In short: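 Reporter cells (nonhuman mammalian, engineered PPAR receptor with luciferase linked to response promoter) pre-incubated 4–6 h at 37 °C, 5% CO2 in medium with 10% charcoal-stripped FBS. Medium replaced with compound-containing screening medium, 22–24 h at 37 °C, then luciferase detection reagent, luminescence read. Multi-point dose-response for EC50; mean ± SEM of at least two separate experiments in triplicate.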
# [9] = target: T2, Peroxisome proliferator-activated receptor delta (Homo sapiens, UniProt Q03181); assay: Agonist activity at human PPARdelta expressed in nonhuman mammalian cells assessed as increase in receptor transcriptional activity incubated for 22 to 24 hrs by luciferase reporter gene assay; assay type: cell-based
# T2 sequence (Q03181 whole entry): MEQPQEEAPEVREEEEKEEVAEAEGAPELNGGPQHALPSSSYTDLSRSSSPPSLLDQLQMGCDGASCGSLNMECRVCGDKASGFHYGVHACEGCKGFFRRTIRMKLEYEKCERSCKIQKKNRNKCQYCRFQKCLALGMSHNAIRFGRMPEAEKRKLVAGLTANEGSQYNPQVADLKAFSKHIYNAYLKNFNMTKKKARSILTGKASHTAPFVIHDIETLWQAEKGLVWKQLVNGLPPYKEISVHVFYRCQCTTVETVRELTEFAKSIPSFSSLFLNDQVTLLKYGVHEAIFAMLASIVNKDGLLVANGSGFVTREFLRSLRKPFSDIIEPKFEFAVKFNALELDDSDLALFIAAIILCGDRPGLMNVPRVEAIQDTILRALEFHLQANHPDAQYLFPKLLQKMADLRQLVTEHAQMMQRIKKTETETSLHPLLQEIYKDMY
# [10] = target: hERG (KCNH2) (Homo sapiens, UniProt Q12809); assay: Inhibition of human ERG stably expressed in CHOK1 cells assessed as tail current amplitude at 10 uM incubated for 5 mins measured after deploarization to +20 mV for 2s followed by 1s pulse to -40 mV with holding potential of -80 mV by Qpatch clamp assay relative to control; assay type: cell-based; conditions: CHO-K1 cells stably expressing human ERG
# Chain of hERG (KCNH2) (Q12809 whole entry): as the sequence (Q12809 whole entry) above
# In short: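 Whole-cell automated patch clamp at room temperature on CHO-K1 cells stably carrying human hERG cDNA. Holding potential -80 mV; tail current evoked by 2 s step to +20 mV then 1 s to -40 mV.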
# [11] = target: T3, Peroxisome proliferator-activated receptor alpha (Homo sapiens, UniProt Q07869); assay: Binding affinity to PPARalpha in human MIO-M1 cells assessed as increase in thermal stability preincubated for 3 hrs followed by exposure to 45.5 degree C for 10 mins by CETSA; assay type: cell-based
# T3 sequence (Q07869 whole entry): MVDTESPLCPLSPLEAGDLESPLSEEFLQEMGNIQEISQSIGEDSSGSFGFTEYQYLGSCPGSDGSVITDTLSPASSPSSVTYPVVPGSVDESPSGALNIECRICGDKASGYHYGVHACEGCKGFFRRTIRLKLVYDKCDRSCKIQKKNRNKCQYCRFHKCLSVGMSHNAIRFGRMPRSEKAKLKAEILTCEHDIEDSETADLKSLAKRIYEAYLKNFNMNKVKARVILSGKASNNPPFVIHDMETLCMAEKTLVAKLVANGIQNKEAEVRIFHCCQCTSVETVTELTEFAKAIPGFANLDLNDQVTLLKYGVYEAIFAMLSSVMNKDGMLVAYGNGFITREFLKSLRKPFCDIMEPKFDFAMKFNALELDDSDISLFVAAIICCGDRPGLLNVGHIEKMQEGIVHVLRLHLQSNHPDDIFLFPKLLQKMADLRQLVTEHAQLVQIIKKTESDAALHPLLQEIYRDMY
# In short: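 Human retinal Müller glial MIO-M1 cells grown in DMEM with 10% FBS. They were then heated at Tagg(75) for 10 min. Lysis used cold PBS with 0.1% Triton X-100 and protease inhibitors, and unstable protein was removed by centrifugation. Soluble PPARα was quantified by anti-PPARα immunoblot, normalized to loading control, and EC50 fitted. Single experiment, duplicate.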
# [12] = target: T4, Peroxisome proliferator-activated receptor alpha (Homo sapiens) (UniProt Q07869); assay: Binding affinity to His tagged PPARalpha LBD (unknown origin) expressed in Escherichia coli Rosetta (DE3) assessed as change in entropy at 25 degree C by isothermal titration calorimetry
# T4 sequence (whole entry): T3 sequence (Q07869 whole entry)
# [13] = target: T3, Peroxisome proliferator-activated receptor alpha
# [14] = Stability in Sprague Dawley rat pooled liver microsomes preincubated for 5 mins prior to addition of NADPH-regenerating system and measured up to 60 mins by HPLC-MS/MS analysis; assay type: ADME, Microsome; conditions: 1 h
# In short: (§1)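 Compound pre-incubated 5 min at 37 °C with pooled liver microsomes in phosphate buffer, pH 7.4. NADPH-generating system then added; samples taken at 0, 15, 30, 45 and 60 min and quenched in acetonitrile/methanol. […] References: propranolol, imipramine, verapamil, terfenadine. Run in duplicate.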
# [15] = Stability in human pooled liver microsomes preincubated for 5 mins prior to addition of NADPH-regenerating system and measured up to 60 mins by HPLC-MS/MS analysis; assay type: ADME, Microsome; conditions: 1 h; in short: as §1
Structure (SMILES),t1/2 [1] [h],t1/2 [2] [h],inhibition (INH) [3],Activity [4],Activity [5] [µg],Activity [6] [%],Activity [7],EC50 [8] [nM],EC50 [9] [nM],"inhibition at 5 min, 10 µM [10] [%]",EC50 [11] [nM],-TdeltaS [12] [kcal/mol],EC50 [13] [nM],Stability [14],Stability [15]
COc1ccc(COc2ccc(CNc3cccc(C(=O)O)c3)cc2)cc1,> 1,> 1,Not Active,Non-Toxic,0.062,4.68,Non-Toxic,> 100000,> 100000,10,300,5.71,4430,–,–
Cc1cc(CNc2cccc(C(=O)O)c2)ccc1OCc1ccc(F)cc1,–,–,–,–,–,–,–,–,–,10,93,-1.65,37,Stable,Stable
